ChEMBL document CHEMBL2203123, “Synthesis and biological evaluation of some hydrazone derivatives as new anticandidal and anticancer agents” (Eur J Med Chem, 2012)
pIC50: −log10 of the molar value. In brackets after ≈: the same amount, converted by molar mass.

Legend:
Salmonella typhimurium [1] = assay: Genotoxicity against Salmonella typhimurium TA100 assessed as fold increase in revertants at 0.625 mg/ml after 90 mins by Ames MPF test in absence of S9 fraction relative to baseline; format: toxicity, organism-based; conditions: salmonella enterica subsp. enterica serovar typhimurium, 1.5 h
Summary of the method: (§1)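 Ames MPF fluctuation test, TA98 and TA100: overnight cultures reincubated 90 min, then exposed 90 min at 37 °C to compounds at 0.156-5 mg/mL (in DMSO) with or without 4.5% v/v S9; indicator medium added, 48 wells per sample scored yellow after 48 h, triplicate. Fold over baseline = mean positive wells / (mean of DMSO control + 1 SD).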

Salmonella typhimurium [2] = assay: Genotoxicity against Salmonella typhimurium TA100 assessed as fold increase in revertants at 0.3125 mg/ml after 90 mins by Ames MPF test in absence of S9 fraction relative to baseline; format: toxicity, organism-based; conditions: salmonella enterica subsp. enterica serovar typhimurium, 1.5 h; summary of the method: as §1
Salmonella typhimurium [3] = assay: Genotoxicity against Salmonella typhimurium TA1535/pSK1002 assessed as growth factor ratio at 2.5 mg/ml by umuC assay in presence of S9 fraction; format: toxicity, organism-based; conditions: salmonella enterica subsp. enterica serovar typhimurium
Summary of the method: (§2)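 umuC Easy CS: TA1535/pSK1002 grown overnight in ampicillin TG medium at 37 °C, then exposed 2 h at 37 °C to compounds at 5, 2.5, 1.25, 0.63 mg/mL with or without S9. Diluted into fresh medium for 2 h growth (OD600), then β-galactosidase with ONPG 30 min at 28 °C, OD420. Positive controls 2-aminoanthracene (+S9), […] (−S9).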

Salmonella typhimurium [4] = assay: Genotoxicity against Salmonella typhimurium TA100 assessed as fold increase in revertants at 2.5 mg/ml after 90 mins by Ames MPF test in absence of S9 fraction relative to baseline; format: toxicity, organism-based; conditions: salmonella enterica subsp. enterica serovar typhimurium, 1.5 h; summary of the method: as §1
Cyberlindnera jadinii = assay: Antifungal activity against Candida utilis NRRL Y-900 after 24 hrs by microdilution susceptibility assay; format: functional; conditions: Williopsis jadinii, NRRL Y-900, 24 h
Summary of the method: (§3)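 Broth microdilution in Mueller Hinton Broth, compounds from DMSO stocks diluted serially; inocula standardized to 10^6 CFU/mL (McFarland 0.5) from overnight MHB cultures. Plates held 37 °C for 24 h; MIC taken as first well without turbidity, aided by 1% tetrazolium violet added for 3 h at 37 °C. Ketoconazole reference.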

Nakaseomyces glabratus = assay: Antifungal activity against Candida glabrata Osmangazi University clinical isolate after 24 hrs by microdilution susceptibility assay; format: functional; summary of the method: as §3
Salmonella typhimurium [5] = assay: Genotoxicity against Salmonella typhimurium TA1535/pSK1002 assessed as growth factor ratio at 0.63 mg/ml by umuC assay in absence of S9 fraction; format: toxicity, organism-based; conditions: salmonella enterica subsp. enterica serovar typhimurium; summary of the method: as §2
Candida albicans [6] = assay: Antifungal activity against Candida albicans clinical isolate after 24 hrs by microdilution susceptibility assay; format: functional; summary of the method: as §3
Salmonella typhimurium [7] = assay: Genotoxicity against Salmonella typhimurium TA1535/pSK1002 assessed as growth factor ratio at 5 mg/ml by umuC assay in presence of S9 fraction; format: toxicity, organism-based; conditions: salmonella enterica subsp. enterica serovar typhimurium; summary of the method: as §2
Salmonella typhimurium [8] = assay: Genotoxicity against Salmonella typhimurium TA100 assessed as fold increase in revertants at 1.25 mg/ml after 90 mins by Ames MPF test in absence of S9 fraction relative to baseline; format: toxicity, organism-based; conditions: salmonella enterica subsp. enterica serovar typhimurium, 1.5 h; summary of the method: as §1
Salmonella typhimurium [9] = assay: Genotoxicity against Salmonella typhimurium TA100 assessed as fold increase in revertants at 5 mg/ml after 90 mins by Ames MPF test in absence of S9 fraction relative to baseline; format: toxicity, organism-based; conditions: salmonella enterica subsp. enterica serovar typhimurium, 1.5 h; summary of the method: as §1
[10] = Genotoxicity against Salmonella typhimurium TA1535/pSK1002 assessed as induction ratio at 1.25 mg/ml by umuC assay in absence of S9 fraction; format: toxicity, organism-based; conditions: salmonella enterica subsp. enterica serovar typhimurium, Salmonella typhimurium TA1535/pSK1002 without S9 fraction; summary of the method: as §2
[11] = Genotoxicity against Salmonella typhimurium TA1535/pSK1002 assessed as induction ratio at 5 mg/ml by umuC assay in absence of S9 fraction; format: toxicity, organism-based; conditions: salmonella enterica subsp. enterica serovar typhimurium, Salmonella typhimurium TA1535/pSK1002 without S9 fraction; summary of the method: as §2
Candida albicans [12] = assay: Antifungal activity against Candida albicans ATCC 10231 after 24 hrs by microdilution susceptibility assay; format: functional; conditions: ATCC 10231, 24 h; summary of the method: as §3
Salmonella typhimurium [13] = assay: Genotoxicity against Salmonella typhimurium TA100 assessed as fold increase in revertants at 1.25 mg/ml after 90 mins by Ames MPF test in presence of S9 fraction relative to baseline; format: toxicity, organism-based; conditions: salmonella enterica subsp. enterica serovar typhimurium, s9, 1.5 h; summary of the method: as §1
Salmonella typhimurium [14] = assay: Genotoxicity against Salmonella typhimurium TA98 assessed as fold increase in revertants at 0.156 mg/ml after 90 mins by Ames MPF test in presence of S9 fraction relative to baseline; format: toxicity, organism-based; conditions: salmonella enterica subsp. enterica serovar typhimurium, s9, 1.5 h; summary of the method: as §1
[15] = Genotoxicity against Salmonella typhimurium TA1535/pSK1002 assessed as induction ratio at 5 mg/ml by umuC assay in presence of S9 fraction; format: toxicity, organism-based; conditions: salmonella enterica subsp. enterica serovar typhimurium, Salmonella typhimurium TA1535/pSK1002 with S9 fraction; summary of the method: as §2
[16] = Genotoxicity against Salmonella typhimurium TA1535/pSK1002 assessed as induction ratio at 0.63 mg/ml by umuC assay in presence of S9 fraction; format: toxicity, organism-based; conditions: salmonella enterica subsp. enterica serovar typhimurium, Salmonella typhimurium TA1535/pSK1002 with S9 fraction; summary of the method: as §2
[17] = Genotoxicity against Salmonella typhimurium TA1535/pSK1002 assessed as induction ratio at 1.25 mg/ml by umuC assay in presence of S9 fraction; format: toxicity, organism-based; conditions: salmonella enterica subsp. enterica serovar typhimurium, Salmonella typhimurium TA1535/pSK1002 with S9 fraction; summary of the method: as §2
NIH3T3 = assay: Cytotoxicity against mouse NIH/3T3 cells after 24 hrs by XTT assay; format: cell-based; conditions: NIH3T3, 24 h
Summary of the method: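 Mouse NIH3T3 fibroblasts grown in DMEM with fetal calf serum, penicillin/streptomycin, 37 °C, 5% CO2; 20,000 cells/well, treated after 24 h with 0.00316 µM-10 mM compound for 24 h. Viability via XTT (3 h, OD 480 nm, reference 680 nm); % inhibition computed and IC50 fitted by non-linear regression.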

Salmonella typhimurium [18] = assay: Genotoxicity against Salmonella typhimurium TA1535/pSK1002 assessed as induction ratio at 0.63 mg/ml by umuC assay in absence of S9 fraction; format: toxicity, organism-based; conditions: salmonella enterica subsp. enterica serovar typhimurium; summary of the method: as §2
Salmonella typhimurium [19] = assay: Genotoxicity against Salmonella typhimurium TA1535/pSK1002 assessed as induction ratio at 2.5 mg/ml by umuC assay in presence of S9 fraction; format: toxicity, organism-based; conditions: salmonella enterica subsp. enterica serovar typhimurium; summary of the method: as §2

| SMILES | fold change (FC) (Salmonella typhimurium [1]) | fold change (FC) (Salmonella typhimurium [2]) | Ratio (Salmonella typhimurium [3]) | fold change (FC) (Salmonella typhimurium [4]) | MIC (Cyberlindnera jadinii) [µg/mL] | MIC (Nakaseomyces glabratus) [µg/mL] | Ratio (Salmonella typhimurium [5]) | MIC (Candida albicans [6]) [µg/mL] | Ratio (Salmonella typhimurium [7]) | fold change (FC) (Salmonella typhimurium [8]) | fold change (FC) (Salmonella typhimurium [9]) | fold induction at 1.25 mg/ml [10] | fold induction at 5 mg/ml [11] | MIC (Candida albicans [12]) [µg/mL] | fold change (FC) (Salmonella typhimurium [13]) | fold change (FC) (Salmonella typhimurium [14]) | fold induction at 5 mg/ml [15] | fold induction at 0.63 mg/ml [16] | fold induction at 1.25 mg/ml [17] | pIC50 (NIH3T3) | also measured |
| --- | --- | --- | --- | --- | --- | --- | --- | --- | --- | --- | --- | --- | --- | --- | --- | --- | --- | --- | --- | --- | --- |
| CN(C)c1ccc(/C=N/NC(=O)CSc2nnnn2C)cc1 | 1.38 | 1.19 | 1.992 | 1.14 | 125 (≈ 391 µM) | 500 (≈ 1570 µM) | 0.962 | 125 (≈ 391 µM) | 2.82 | 1 | 0.81 | 1.13 | 0.565 | 125 (≈ 391 µM) | 0.26 | 0.86 | 0.379 | 0.704 | 0.67 | 3.50 | Ratio (Salmonella typhimurium [18]): 1.36; Ratio (Salmonella typhimurium [19]): 0.598 |
| Cn1nnnc1SCC(=O)N/N=C/c1ccc(O)cc1 | 0.66 | 0.41 | 1.663 | 0.33 | 500 (≈ 1710 µM) | 1000 (≈ 3420 µM) | 1.009 | 500 (≈ 1710 µM) | 2.139 | 0.91 | 0 | 0.99 | 0.661 | 500 (≈ 1710 µM) | 0.59 | 0.32 | 0.419 | 0.797 | 0.699 | 3.20 | Ratio (Salmonella typhimurium [18]): 1.181; Ratio (Salmonella typhimurium [19]): 0.657 |
| COc1ccc(/C=N/NC(=O)CSc2nnnn2C)cc1 | 0.3 | 0.4 | 1.83 | 0.6 | 250 (≈ 816 µM) | 500 (≈ 1630 µM) | 1.028 | 500 (≈ 1630 µM) | 2.261 | 0.2 | 0.5 | 1.12 | 0.763 | 500 (≈ 1630 µM) | 0.81 | 0.42 | 0.568 | 0.814 | 0.769 | < 2.00 | Ratio (Salmonella typhimurium [18]): 1.357; Ratio (Salmonella typhimurium [19]): 0.681 |
| Cn1nnnc1SCC(=O)N/N=C/c1ccccc1[N+](=O)[O-] | 0.83 | 1.67 | 0.922 | 0.67 | 250 (≈ 778 µM) | 500 (≈ 1560 µM) | 1.068 | 500 (≈ 1560 µM) | 0.913 | 1.33 | 1.33 | 1.51 | 1.43 | 500 (≈ 1560 µM) | 1.93 | 1 | 1.19 | 1.23 | 1.18 | 2.69 | Ratio (Salmonella typhimurium [18]): 1.509; Ratio (Salmonella typhimurium [19]): 1.014 |
| Cn1nnnc1SCC(=O)N/N=C/c1ccccc1F | 0.23 | 0.06 | 1.699 | 0.17 | 125 (≈ 425 µM) | 250 (≈ 849 µM) | 1.045 | 125 (≈ 425 µM) | 2.579 | 0.29 | 0.17 | 1.02 | 0.321 | 250 (≈ 849 µM) | 0.88 | 0.29 | 0.284 | 0.936 | 0.548 | 2.70 | Ratio (Salmonella typhimurium [18]): 1.312; Ratio (Salmonella typhimurium [19]): 0.352 |
